Data: ChEMBL document CHEMBL4270576, “Discovery of a benzenesulfonamide-based dual inhibitor of microsomal prostaglandin E2 synthase-1 and 5-lipoxygenase that favorably modulates lipid mediator biosynthesis in inflammation” (Eur J Med Chem, 2018)

Target: T1, Polyunsaturated fatty acid lipoxygenase ALOX15 (Homo sapiens) (UniProt P16050)
T1 sequence (whole entry): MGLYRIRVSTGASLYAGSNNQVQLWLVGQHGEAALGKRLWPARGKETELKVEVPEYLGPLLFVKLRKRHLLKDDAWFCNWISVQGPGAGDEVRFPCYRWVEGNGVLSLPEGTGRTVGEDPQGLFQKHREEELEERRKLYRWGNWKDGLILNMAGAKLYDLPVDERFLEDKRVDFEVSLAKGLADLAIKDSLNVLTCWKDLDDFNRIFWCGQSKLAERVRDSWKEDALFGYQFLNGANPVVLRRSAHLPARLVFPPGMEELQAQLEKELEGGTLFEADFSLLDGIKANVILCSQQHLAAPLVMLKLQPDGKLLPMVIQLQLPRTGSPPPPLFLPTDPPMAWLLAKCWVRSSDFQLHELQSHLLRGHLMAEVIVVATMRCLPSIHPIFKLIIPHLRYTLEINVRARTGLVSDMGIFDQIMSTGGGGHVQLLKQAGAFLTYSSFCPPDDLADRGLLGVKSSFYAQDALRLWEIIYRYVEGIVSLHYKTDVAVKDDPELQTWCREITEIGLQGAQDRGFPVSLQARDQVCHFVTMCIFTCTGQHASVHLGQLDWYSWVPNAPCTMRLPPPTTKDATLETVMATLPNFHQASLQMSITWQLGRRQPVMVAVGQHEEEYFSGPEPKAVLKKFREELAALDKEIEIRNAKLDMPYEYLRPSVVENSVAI
Test: Modulation of 15-LO-mediated 17-HDHA level in human M2 macrophages derived from IL4-polarized human monocyte derived macrophages at 3 uM preincubated for 15 mins followed by Escherichia coli (O6:K2:H1) challenge for 90 mins by LC-MS/MS analysis
Method in brief: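 Monocytes differentiated 6 days with M-CSF (20 ng/ml), then polarized 48 h with IL-4 20 ng/ml (M2). Cells (2 × 10^6) in PBS/1 mM CaCl2 pre-incubated 15 min at 37 °C with 3 µM compound or 0.1% DMSO, then challenged with E. coli O6:K2:H1 (1:50) for 90 min. Lipid mediators extracted by SPE with deuterated internal standards and quantified by UPLC-MS/MS as % of vehicle.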

O=C(O)c1ccc(N(Cc2cccc(OCc3ccccc3)c2)S(=O)(=O)c2ccc(-c3ccccc3)cc2)cc1
Activity: 124%
